Blank lines part the entries; values can stand above or below the molecule they belong to.
Key:
[1] = test system: human T-lymphocyte Molt4/C8 cells; experiment: Cell growth inhibitory activity, Molt/4; assay type: cell-based; details: Molt4/C8, 48 h, read-out: IC50 Molt4/C8
[2] = test system: K562 (human chronic myelogenous leukemia) cells; experiment: Flow cytometric analysis of cell cycle distribution; assay type: cell-based; details: 24 h, compound at concentration inhibiting 100% cell growth
[3] = test system: murine mammary carcinoma (FM3A) cells; experiment: Cell growth inhibitory activity, FM3A; assay type: cell-based; details: Mus musculus, 48 h, read-out: IC50 FM3A/0
[4] = test system: murine leukemia (L1210) cells; experiment: Cell growth inhibitory activity, L1210; assay type: cell-based; details: Mus musculus, L1210, 48 h, read-out: IC50 L1210
Outline: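 Murine leukemia cells at 300,000-500,000 cells/mL were mixed 1:1 with dilutions of test compound and incubated at 37 °C for two days. Cell number was counted with a Coulter counter. IC50 is the concentration inhibiting proliferation by 50%, taken from dose–response curves as mean ± SE of at least three independent experiments.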

[5] = test system: L1210, FM3A, Molt/4, CEM and HeLa cells; experiment: Cell growth inhibitory activity, panel of cell lines; assay type: cell-based, murine and human; details: for IC50: read-out: IC50 values, range over the cell lines
Outline: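 Murine L1210 leukemia and FM3A mammary carcinoma cells, and human Molt 4, CEM (T-lymphocyte) and HeLa (cervix carcinoma) cells. Cells were suspended at 300,000–500,000 cells/mL and mixed 1:1 with serial dilutions of test compound. Incubated 2 days at 37 °C, then cell number counted with a Coulter counter. IC50 (50% inhibition of proliferation) was taken from dose–response curves as mean ± SE of ≥3 independent experiments.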

[6] = test system: human cervix carcinoma (HeLa) cells; experiment: Cell growth inhibitory activity, HeLa; assay type: cell-based
bovine brain tubulin = experiment: Inhibition of tubulin polymerization; assay type: biochemical
[7] = test system: K562 (human chronic myelogenous leukemia) cells; experiment: Concentration inhibiting 100% cell growth of K562 cells; assay type: cell-based

Structure (SMILES): COc1cc(C(=O)c2cc3cc(Cl)ccc3o2)cc(OC)c1OC [Compound 4g, (5-Chlorobenzofuran-2-yl)(3,4,5-trimethoxyphenyl)methanone]
IC50 [1]: > 10000 nM

Structure (SMILES): COc1cc(C(=O)c2cc3c(OC)cccc3o2)cc(OC)c1OC [Compound 4b, (4-Methoxybenzofuran-2-yl)(3,4,5-trimethoxyphenyl)methanone]
sub-G0–G1 peak (apoptotic peak, A) [2]: 20–44%

Structure (SMILES): COc1ccc2c(N)c(C(=O)c3cc(OC)c(OC)c(OC)c3)oc2c1 [Compound 3a]
IC50 [3]: 280 ± 160 nM
IC50 [4]: 430 ± 40 nM
IC50 [5]: 87 to 430 nM

Structure (SMILES): COc1cc(C(=O)c2oc3ccc(O)cc3c2C)cc(OC)c1OC [Compound 4w, (5-Hydroxy-3-methylbenzofuran-2-yl)(3,4,5-trimethoxyphenyl)methanone]
sub-G0–G1 peak (apoptotic peak, A) [2]: 20–44%

Structure (SMILES): COc1ccc2cc(C(=O)c3cc(OC)c(OC)c(OC)c3)oc2c1 [Compound 4d, (6-Methoxybenzofuran-2-yl)(3,4,5-trimethoxyphenyl)methanone]
IC50 [5]: 59 to 110 nM

Structure (SMILES): COc1cc(C(=O)c2oc3cccc(OC)c3c2C)cc(OC)c1OC [Compound 4p, (4-Methoxy-3-methylbenzofuran-2-yl)(3,4,5-trimethoxyphenyl)methanone]
effect on cell cycle distribution [2]: accumulate in late S phase
sub-G0–G1 peak (apoptotic peak, A) [2]: 20–44%

Structure (SMILES): COc1ccc(/C=C\c2cc(OC)c(OC)c(OC)c2)cc1O [CA4, combretastatin A-4]
IC50 [4]: 2.8 ± 1.1 nM

Structure (SMILES): COc1cc(C(=O)c2cc3cc(OC)c(OC)c(OC)c3o2)cc(OC)c1OC [Compound 4k, (5,6,7-Trimethoxybenzofuran-2-yl)(3,4,5-trimethoxyphenyl)methanone]
IC50 [1]: > 10000 nM

Structure (SMILES): COc1cc(C(=O)c2cc3cc(O)ccc3o2)cc(OC)c1OC [Compound 4l, (5-Hydroxybenzofuran-2-yl)(3,4,5-trimethoxyphenyl)-methanone]
IC50 [1]: > 10000 nM

Structure (SMILES): COc1ccc2c(N(C)C)c(C(=O)c3cc(OC)c(OC)c(OC)c3)oc2c1 [Compound 3b]
IC50 [3]: 59 ± 5 nM
IC50 [4]: 65 ± 5 nM
IC50 [5]: 48 to 78 nM

Structure (SMILES): COc1cc(C(=O)c2oc3cc(F)ccc3c2C)cc(OC)c1OC [Compound 4u, (6-Fluoro-3-methylbenzofuran-2-yl)(3,4,5-trimethoxyphenyl)methanone]
effect on cell cycle distribution [2]: accumulate in late S phase
sub-G0–G1 peak (apoptotic peak, A) [2]: 20–44%
antitubulin polymerization activity (in words) (bovine brain tubulin): weak antitubulin polymerization activity
concentration able to inhibit 100% cell growth after 24 h [7]: 1.62 µM

Structure (SMILES): COc1cc(C(=O)c2cc3cccc(O)c3o2)cc(OC)c1OC [Compound 4n, (7-Hydroxybenzofuran-2-yl)(3,4,5-trimethoxyphenyl)-methanone]
IC50 [1]: > 10000 nM

Second part, led by results:

IC50 [1]: > 10000 nM
Structure (SMILES): COc1cc(C(=O)c2cc3ccc(O)cc3o2)cc(OC)c1OC [Compound 4m, (6-Hydroxybenzofuran-2-yl)(3,4,5-trimethoxyphenyl)-methanone]

IC50 [1]: > 10000 nM
Structure (SMILES): COc1cc(C(=O)c2cc3cc(Br)ccc3o2)cc(OC)c1OC [Compound 4h, (5-Bromobenzofuran-2-yl)(3,4,5-trimethoxyphenyl)methanone]

IC50 [1]: > 10000 nM
Structure (SMILES): COc1cc(C(=O)c2cc3ccc(OC)c(O)c3o2)cc(OC)c1OC [Compound 4i, (7-Hydroxy-6-methoxybenzofuran-2-yl)(3,4,5-trimethoxyphenyl)methanone]

IC50 [1]: 100 ± 10 nM
Structure (SMILES): COc1ccc2cc(C(=S)c3cc(OC)c(OC)c(OC)c3)oc2c1 [Compound 4y, (6-methoxybenzofuran-2-yl)(3,4,5-trimethoxyphenyl)methanethione]

IC50 [5]: 1.2 to 6.3 nM
Structure (SMILES): CCOc1ccc2c(C)c(C(=O)c3cc(OC)c(OC)c(OC)c3)oc2c1 [Compound 4t, (6-Ethoxy-3-methylbenzofuran-2-yl)(3,4,5-trimethoxyphenyl)methanone]
fold increase of activity relative to 4r [6]: 2 fold
fold increase of activity relative to 4r ([5]; L1210, FM3A, Molt/4 and CEM cells): 10 fold

IC50 [1]: > 10000 nM
Structure (SMILES): COc1ccc2cc(C(OC)c3cc(OC)c(OC)c(OC)c3)oc2c1 (stereo not shown) [Compound 4aa, 6-methoxy-2-(methoxy(3,4,5-trimethoxyphenyl)methyl)benzofuran]

IC50 [5]: 3 to 27 nM
Structure (SMILES): COc1ccc2c(C)c(C(=O)c3cc(OC)c(OC)c(OC)c3)oc2c1 [Compound 4r, (6-Methoxy-3-methylbenzofuran-2-yl)(3,4,5-trimethoxyphenyl)methanone]

IC50 [1]: > 10000 nM
Structure (SMILES): COc1ccc2c3c(oc2c1)C(=O)c1cc(OC)c(OC)c(OC)c1-3 [Compound 4ac, 3,8,9,10-tetramethoxy-6H-benzo[b]indeno[1,2-d]furan-6-one]
antiproliferative activity (in words) ([5]; five cell lines): completely inactive

— PMC2762272 (Bioorganic & medicinal chemistry, 2009)
